# In ChEMBL document CHEMBL2163322, “Identification of small molecule inhibitors of the HIV-1 nucleocapsid-stem-loop 3 RNA complex” (J Med Chem, 2012):
# Active and inactive are the calls of the source. No cut-off for these calls is given here.
# Columns and labels:
# Nucleic Acid [1] = test: Binding affinity to HIV 1 SL3 RNA by ITC analysis; format: nucleic-acid assay, Human immunodeficiency virus 1; conditions: read-out: Kd(app)
# Procedure, shortened: (§1)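 Isothermal titration calorimetry at 25 °C. Ligand at 1 mM is injected in 10 μL aliquots into 20 μM RNA. Both are in 10 mM sodium phosphate pH 7.4 with 10% DMSO. Injections last 24 s and are spaced 240 s apart. Heats are corrected with ligand-into-buffer controls. KD values come from a sequential two-site binding fit to heat versus ligand:RNA molar ratio. SD is from two measurements.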
# Nucleic Acid [2] = test: Destabilization of HIV1 [32P]-labeled SL3 RNA-NCp complex assessed as displacement of NCp from SL3 RNA after 1 hr by electrophoretic gel mobility shift assay; format: nucleic-acid assay, Human immunodeficiency virus 1; conditions: for Ki: read-out: Ki(app)
# Procedure, shortened: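 Gel shift assay. Ligand is then added at rising concentrations for another 1 h. Samples are run on a 6% native gel at 4 °C. IC50 comes from a Hill fit of bound-RNA counts. Ki = IC50/(1+[PT]/KD). SD is from at least three experiments.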
# Nucleic Acid [3] = test: Binding affinity to HIV 1 SL3 RNA assessed as second binding dissociation constant by ITC analysis; format: nucleic-acid assay, Human immunodeficiency virus 1; conditions: read-out: Kd(app)
# Procedure, shortened: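 ITC at 25 °C: ligand (1 mM) in 10 mM sodium phosphate pH 7.4 with 10% DMSO injected in 10 μL aliquots into 20 μM SL3 RNA in the same buffer. Injections lasted 24 s at 240 s spacing. Heats of ligand-into-buffer titrations were subtracted. Heat versus ligand:RNA molar ratio was fit to a sequential two-site model, with the second KD taken from the second site. Two measurements.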
# Nucleic Acid [4] = test: Binding affinity to HIV 1 fluorescein-labeled SL3 RNA by fluorescence spectrometry; format: nucleic-acid assay, Human immunodeficiency virus 1; conditions: for Kd: read-out: Kd(app); for Activity: Human immunodeficiency virus 1
# Procedure, shortened: (§2)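 Fluorescence titration of 5′-fluorescein-labeled RNA (25 nM) in 10 mM Tris-HCl pH 7.4, 25 mM NaCl at 25 °C. Ligand is added stepwise until the signal plateaus, with 3–5 min equilibration per addition. Excitation is 490 nm; emission at 517 nm is used. Fraction bound is fit to a 1:1 model, or a 2:1 cooperative model for one ligand, to give apparent KD. Fluorescein-only and DMSO controls are run. SD is from at least three measurements.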
# Nucleic Acid [5] = test: Selectivity ratio of Kd for double stranded RNA to Kd for HIV 1 SL3 RNA; format: nucleic-acid assay
# Nucleic Acid [6] = test: Selectivity ratio of Kd for single stranded RNA to Kd for HIV 1 SL3 RNA; format: nucleic-acid assay
# Nucleic Acid [7] = test: Binding affinity to double stranded RNA by fluorescence spectrometry; format: nucleic-acid assay; conditions: for Kd: read-out: Kd(app); procedure, shortened: as §2
# Nucleic Acid [8] = test: Binding affinity to single stranded RNA by fluorescence spectrometry; format: nucleic-acid assay; conditions: for Kd: read-out: Kd(app); procedure, shortened: as §2
# Nucleic Acid [9] = test: Binding affinity to double stranded RNA by ITC analysis; format: nucleic-acid assay; conditions: read-out: Kd(app); procedure, shortened: as §1
# Nucleic Acid [10] = test: Binding affinity to single stranded RNA by ITC analysis; format: nucleic-acid assay; conditions: read-out: Kd(app); procedure, shortened: as §1
# Nucleic Acid [11] = test: Binding affinity to double stranded RNA assessed as second binding dissociation constant by ITC analysis; format: nucleic-acid assay; conditions: read-out: Kd(app); procedure, shortened: as §1
# Nucleic Acid [12] = test: Binding affinity to single stranded RNA assessed as second binding dissociation constant by ITC analysis; format: nucleic-acid assay; conditions: read-out: Kd(app); procedure, shortened: as §1
# Nucleic Acid [13] = test: Inhibition of HIV1 [32P]-labeled SL3 RNA interaction with NCp at 1mM after 1 hr by electrophoretic gel mobility shift assay; format: nucleic-acid assay; conditions: Human immunodeficiency virus 1
# Procedure, shortened: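 Screen for single-point inhibition. Ligand is added at a final 1 mM to a preformed NCp7–SL3 RNA complex and incubated 1 h. Bound and free RNA are then resolved by gel mobility shift assay.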
structure (smiles),measurement,setting,value
O=C1NC(=S)NC(=O)C1=Cc1cn(-c2ccccc2)nc1-c1cc2c(ccc3ccccc32)oc1=O,Kd,Nucleic Acid [1],68 µM
same,IC50,Nucleic Acid [2],123 µM
same,Ki,Nucleic Acid [2],40 µM
same,Kd,Nucleic Acid [3],488 µM
O=[N+]([O-])c1ccc(SCCO)c2ncccc12,Kd,Nucleic Acid [4],90 µM
same,Selectivity ratio,Nucleic Acid [5],> 12
same,Selectivity ratio,Nucleic Acid [6],> 7
same,Kd,Nucleic Acid [7],> 1110 µM
same,Kd,Nucleic Acid [8],> 604 µM
Cc1cccn2c(=O)c3cc(C(=O)NCCN4CCOCC4)c(=N)n(Cc4cccnc4)c3nc12,Kd,Nucleic Acid [4],5 µM
same,Kd,Nucleic Acid [7],8.3 µM
same,Kd,Nucleic Acid [8],11.8 µM
O=C(NC(=S)Nc1ccc(N2CCCC2)cc1)c1ccccc1[N+](=O)[O-],Activity,Nucleic Acid [4],inactive
O=C(Cc1ccccc1)Nc1ccc(N2CCCC2)cc1,Activity,Nucleic Acid [4],inactive
Nc1c(S(=O)(=O)O)cc(Nc2ccc(S(N)(=O)=O)cc2)c2c1C(=O)c1ccccc1C2=O,Kd,Nucleic Acid [1],11 µM
same,IC50,Nucleic Acid [2],70 µM
same,Ki,Nucleic Acid [2],20 µM
same,Kd,Nucleic Acid [3],11000 µM
Cc1cccn2c(=O)c3cc(C(=O)N4CCN(C)CC4)c(=N)n(CC4CCCO4)c3nc12 (centres undefined),Kd,Nucleic Acid [1],14.5 µM
same,Kd,Nucleic Acid [9],189 µM
same,Kd,Nucleic Acid [10],280 µM
same,Kd,Nucleic Acid [11],2400 µM
same,Kd,Nucleic Acid [12],12000 µM
same,Kd,Nucleic Acid [4],10 µM
same,Selectivity ratio,Nucleic Acid [5],13
same,Selectivity ratio,Nucleic Acid [6],19
O=C(NN=Cc1ccc(Br)cc1)c1cc[n+](Cc2ccccc2)cc1,Kd,Nucleic Acid [4],33 µM
same,Activity,Nucleic Acid [7],Active
same,Activity,Nucleic Acid [8],Active
COc1ccc(N/C(S)=N/CCCn2ccnc2)cc1,Activity,Nucleic Acid [4],inactive
Nc1ccccc1NCCOc1ccccc1,Kd,Nucleic Acid [4],51 µM
same,Activity,Nucleic Acid [7],Active
same,Activity,Nucleic Acid [8],Active
CC1CCN(c2ccc(N)cc2)CC1,Kd,Nucleic Acid [4],44 µM
same,Activity,Nucleic Acid [7],Active
same,Activity,Nucleic Acid [8],Active
Cc1cccn2c(=O)c3cc(C(=O)NC(C)c4ccccc4)c(=N)n(CCOCCO)c3nc12 (centres undefined),Kd,Nucleic Acid [4],4.5 µM
same,Kd,Nucleic Acid [7],5.1 µM
same,Kd,Nucleic Acid [8],4.1 µM
COc1ccc(NCc2ccc([N+](=O)[O-])s2)cc1OC,Kd,Nucleic Acid [4],11.1 µM
same,Kd,Nucleic Acid [7],8.4 µM
same,Kd,Nucleic Acid [8],14 µM
O=C1NC(=S)N/C1=C/c1ccc2ccccc2c1,Kd,Nucleic Acid [4],13.2 µM
same,Kd,Nucleic Acid [7],12 µM
same,Kd,Nucleic Acid [8],7.5 µM
N=C1NC(=O)/C(=C\c2ccc3ccccc3c2)S1,Kd,Nucleic Acid [4],11 µM
same,Kd,Nucleic Acid [7],11.2 µM
same,Kd,Nucleic Acid [8],8.9 µM
O=C1c2ccccc2C(=O)c2c(NCCO)ccc(NCCO)c21,IC50,Nucleic Acid [2],700 µM
same,Ki,Nucleic Acid [2],200 µM
same,Kd,Nucleic Acid [4],1.1 µM
same,Kd,Nucleic Acid [7],3.2 µM
same,Kd,Nucleic Acid [8],2.2 µM
O=C(C[n+]1cccc(C(=O)N/N=C/c2ccc(Br)cc2)c1)c1ccccc1,Activity,Nucleic Acid [4],inactive
Nc1c(S(=O)(=O)O)cc(Nc2cccc(S(N)(=O)=O)c2)c2c1C(=O)c1ccccc1C2=O,inhibition,Nucleic Acid [13],Active
O=C1Oc2ccccc2C(=O)/C1=C/N1C(=O)N/C(=C\c2ccccc2O)C1=O,IC50,Nucleic Acid [2],340 µM
same,Ki,Nucleic Acid [2],110 µM
same,inhibition,Nucleic Acid [13],Active
CNC(=O)c1cc2c(=O)n3cccc(C)c3nc2n(CCCO)c1=N,Kd,Nucleic Acid [4],3.5 µM
same,Kd,Nucleic Acid [7],8.2 µM
same,Kd,Nucleic Acid [8],9.5 µM
CN1CCN(CCCN2c3ccccc3Sc3ccc(C(F)(F)F)cc32)CC1 [TRIFLUOPERAZINE],Kd,Nucleic Acid [4],1.7 µM
same,Kd,Nucleic Acid [7],2.19 µM
same,Kd,Nucleic Acid [8],2 µM
